Assays:
[1] = test system: BT-474; experiment: Cytotoxicity against human BT474 cells assessed as decrease in cell viability after 72 hrs by MTS assay; assay type: functional, cell-based; settings: BT-474, 72 h
Method in brief: (§1)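 Cell proliferation assay using the MTS reagent. Compounds were tested as a dilution series, and EC50 values were derived from the concentration–response data.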

[2] = test system: SK-OV-3; experiment: Cytotoxicity against human SKOV3 cells assessed as decrease in cell viability after 72 hrs by MTS assay; assay type: functional, cell-based; settings: SK-OV-3, 72 h; method in brief: as §1
[3] = test system: PANC-1; experiment: Cytotoxicity against human PANC1 cells assessed as decrease in cell viability after 72 hrs by MTS assay; assay type: functional, cell-based; settings: PANC-1, 72 h; method in brief: as §1
[4] = test system: HCT-116; experiment: Cytotoxicity against human HCT116 cells assessed as decrease in cell viability after 72 hrs by MTS assay; assay type: functional, cell-based; settings: HCT-116, 72 h; method in brief: as §1
[5] = test system: HepG2; experiment: Cytotoxicity against human HepG2 cells assessed as decrease in cell viability after 72 hrs by MTS assay; assay type: functional, cell-based; settings: HepG2, 72 h; method in brief: as §1
[6] = test system: DU-145; experiment: Cytotoxicity against human DU145 cells assessed as decrease in cell viability after 72 hrs by MTS assay; assay type: functional, cell-based; settings: DU-145, 72 h; method in brief: as §1
[7] = test system: HT-1080; experiment: Cytotoxicity against human HT1080 cells assessed as decrease in cell viability after 72 hrs by MTS assay; assay type: functional, cell-based; settings: HT-1080, 72 h; method in brief: as §1
[8] = test system: MES-SA; experiment: Cytotoxicity against human MESSA cells assessed as decrease in cell viability after 72 hrs by MTS assay; assay type: functional, cell-based; method in brief: as §1
[9] = test system: MES-SA/Dx5; experiment: Cytotoxicity against human MES-SA/Dx5 cells assessed as decrease in cell viability after 72 hrs by MTS assay; assay type: functional, cell-based; settings: MES-SA/Dx5, 72 h; method in brief: as §1
[10] = test system: 786-0; experiment: Cytotoxicity against human 786-O cells assessed as decrease in cell viability after 72 hrs by MTS assay; assay type: functional, cell-based; settings: 786-0, 72 h; method in brief: as §1
[11] = test system: Daudi; experiment: Cytotoxicity against human Daudi cells assessed as decrease in cell viability after 72 hrs by MTS assay; assay type: functional, cell-based; method in brief: as §1
[12] = test system: THP-1; experiment: Cytotoxicity against human THP1 cells assessed as decrease in cell viability after 72 hrs by MTS assay; assay type: functional, cell-based; settings: THP-1, 72 h; method in brief: as §1
[13] = test system: HeLa; experiment: Cytotoxicity against human HeLa cells assessed as decrease in cell viability after 72 hrs by MTS assay; assay type: functional, cell-based; method in brief: as §1
[14] = test system: MCF7; experiment: Cytotoxicity against human MCF7 cells assessed as decrease in cell viability after 72 hrs by MTS assay; assay type: functional, cell-based; settings: MCF7, 72 h; method in brief: as §1
[15] = test system: BXPC-3; experiment: Cytotoxicity against human BxPC3 cells assessed as decrease in cell viability after 72 hrs by MTS assay; assay type: functional, cell-based; settings: BXPC-3, 72 h; method in brief: as §1
[16] = test system: LoVo; experiment: Cytotoxicity against human LoVo cells assessed as decrease in cell viability after 72 hrs by MTS assay; assay type: functional, cell-based; method in brief: as §1
[17] = Cytotoxicity against human LOX cells assessed as decrease in cell viability after 72 hrs by MTS assay; assay type: functional, cell-based; method in brief: as §1
[18] = test system: U-87 MG; experiment: Cytotoxicity against human U87MG cells assessed as decrease in cell viability after 72 hrs by MTS assay; assay type: functional, cell-based, U-87MG ATCC; method in brief: as §1
[19] = test system: NCI-N87; experiment: Cytotoxicity against human NCI-N87 cells assessed as decrease in cell viability after 72 hrs by MTS assay; assay type: functional, cell-based; settings: NCI-N87, 72 h; method in brief: as §1
[20] = test system: A549; experiment: Cytotoxicity against human A549 cells assessed as decrease in cell viability after 72 hrs by MTS assay; assay type: functional, cell-based; settings: A549, 72 h; method in brief: as §1
[21] = test system: NCI-H1975; experiment: Cytotoxicity against human NCI-H1975 cells assessed as decrease in cell viability after 72 hrs by MTS assay; assay type: functional, cell-based; settings: NCI-H1975, 72 h; method in brief: as §1
[22] = test system: MV4-11; experiment: Cytotoxicity against human MV411 cells assessed as decrease in cell viability after 72 hrs by MTS assay; assay type: functional, cell-based; settings: MV4-11, 72 h; method in brief: as §1
[23] = test system: MDA-MB-468; experiment: Cytotoxicity against human MDA-MB-468 cells assessed as decrease in cell viability after 72 hrs by MTS assay; assay type: functional, cell-based; settings: MDA-MB-468, 72 h; method in brief: as §1
[24] = test system: HUVEC; experiment: Cytotoxicity against human HUVEC cells assessed as decrease in cell viability after 72 hrs by MTS assay; assay type: cell-based; method in brief: as §1
[25] = test system: MRC5; experiment: Cytotoxicity against human MRC5 cells assessed as decrease in cell viability after 72 hrs by MTS assay; assay type: cell-based; settings: MRC5, 72 h; method in brief: as §1
[26] = test system: H22; experiment: Cytotoxicity against mouse H22 cells assessed as decrease in cell viability after 72 hrs by MTS assay; assay type: functional, cell-based; settings: H22, 72 h; method in brief: as §1
[27] = test system: CCRF S-180; experiment: Cytotoxicity against mouse S180 cells assessed as decrease in cell viability after 72 hrs by MTS assay; assay type: functional, cell-based; settings: CCRF S-180, 72 h; method in brief: as §1

Q: For `CC1(C)[C@@H](OC(N)=O)[C@H]2O[C@H]2[C@]2(C=O)[C@H]3CC[C@]4(C)[C@@H](c5ccc(=O)oc5)[C@@H](Cl)C[C@]4(O)C3=CC[C@@H]12`, which EC50 [1] is on record?
A: 3.9 nM

Q: What about the EC50 [2] of the same compound?
A: 6.1 nM

Q: And the EC50 [3]?
A: 2.4 nM

Q: What about the EC50 [4] of the same compound?
A: 5.9 nM

Q: What about the EC50 [5] of the same compound?
A: 3.2 nM

Q: And the EC50 [6]?
A: 7.2 nM

Q: And the EC50 [7]?
A: 5.4 nM

Q: And the EC50 [8]?
A: 7.4 nM

Q: What about the EC50 [9] of the same compound?
A: 5.7 nM

Q: And the EC50 [10]?
A: 2.6 nM

Q: And the EC50 [11]?
A: 2.8 nM

Q: What about the EC50 [12] of the same compound?
A: 4.1 nM

Q: And the EC50 [13]?
A: 5.1 nM

Q: And the EC50 [14]?
A: 15 nM

Q: What about the EC50 [15] of the same compound?
A: 5.5 nM

Q: And the EC50 [16]?
A: 6 nM

Q: What about the EC50 [17] of the same compound?
A: 3.2 nM

Q: And the EC50 [18]?
A: 6.4 nM

Q: What about the EC50 [19] of the same compound?
A: 6.3 nM

Q: What about the EC50 [20] of the same compound?
A: 3.8 nM

Q: What about the EC50 [21] of the same compound?
A: 4.9 nM

Q: What about the EC50 [22] of the same compound?
A: 6.4 nM

Q: And the EC50 [23]?
A: 8.4 nM

Q: What about the EC50 [24] of the same compound?
A: 7.7 nM

Q: What about the EC50 [25] of the same compound?
A: 2.7 nM

Q: And the EC50 [26]?
A: 2400 nM

Q: And the EC50 [27]?
A: > 20000 nM

From ChEMBL document CHEMBL4266027, “Cyanobufalins: Cardioactive Toxins from Cyanobacterial Blooms” (J Nat Prod, 2018)
